Measured values gathered from unrelated publications.
Compare with care: the assays were run in different laboratories. In brackets after ≈: the same amount, converted by molar mass.

SMILES | tested on | assay | system | setting | quantity | result
CC1(C)C[C@H]2[C@H]1CC[C@]1(C)CCC[C@@]2(NS(=O)(=O)c2ccc(OC(F)(F)F)cc2)C1 | HT-29 | cell growth or viability, CCK-8 |  | 10 µM | inhibition | < 50%
CC(=O)NC[C@H]1CN(c2ccc(N3CCOCC3)c(F)c2)C(=O)O1 | Streptococcus pneumoniae | microbial growth | PRSP | clinical isolate | MIC90 | 2 µg/mL
O=c1c2cc(Cl)ccc2nc(-c2ccccc2)n1N=Cc1c(F)cccc1Cl | LLC-PK1 | cell growth or viability, MTT |  | 72 h | IC50 | 46.4 µM
CC1(C)C[C@H]2[C@H]1CC[C@]1(C)CCC[C@@]2(n2cc(C(=O)NC3CCNCC3)nn2)C1 | HT-29 | cell growth or viability, CCK-8 |  | 10 µM | inhibition | 68.1%
COc1cccc(C=Nn2c(-c3ccccc3)nc3ccc(Cl)cc3c2=O)c1 | LLC-PK1 | cell growth or viability, MTT |  | 72 h | IC50 | 177 µM
CS(=O)(=O)Oc1ccc(C=NNC(=O)CSc2nc3ccc(Cl)cc3c(=O)n2-c2ccccc2)cc1 | Klebsiella pneumoniae | microbial growth, well diffusion |  | 20 µg/mL | inhibition zone | 2 mm
CN[C@H](CC(C)C)C(=O)N[C@H]1C(=O)N[C@@H](CC(N)=O)C(=O)N[C@H]2C(=O)N[C@H]3C(=O)N[C@H](C(=O)N[C@H](C(=O)O)c4cc(O)cc(O)c4-c4cc3ccc4O)[C@H](O)c3ccc(c(Cl)c3)Oc3cc2cc(c3O[C@@H]2O[C@H](CO)[C@@H](O)[C@H](O)[C@H]2O[C@H]2C[C@](C)(N)[C@H](O)[C@H](C)O2)Oc2ccc(cc2Cl)[C@H]1O | Streptococcus pneumoniae | microbial growth | PRSP | clinical isolate | MIC90 | 1 µg/mL
CC1(C)C[C@H]2[C@H]1CC[C@]1(C)CCC[C@@]2(n2cc(C(=O)NCCN)nn2)C1 | HT-29 | cell growth or viability, CCK-8 |  | 50 µM | inhibition | 78.3%
CCS(=O)(=O)Oc1ccc(C=NNC(=O)CSc2nc3c(C)cccc3c(=O)n2-c2ccccc2)cc1 | Klebsiella pneumoniae | microbial growth, well diffusion |  | 20 µg/mL | inhibition zone | 2 mm
CC1(C)S[C@@H]2[C@H](NC(=O)[C@H](N)c3ccccc3)C(=O)N2[C@H]1C(=O)O | Streptococcus pneumoniae | microbial growth, agar dilution | ATCC49619 |  | MIC | 0.5 µg/mL (≈ 1.43 µM)
CCCS(=O)(=O)Oc1ccc(C=NNC(=O)CSc2nc3ccc(Cl)cc3c(=O)n2-c2ccccc2)cc1OC | Klebsiella pneumoniae | microbial growth, well diffusion |  | 20 µg/mL | inhibition zone | 2 mm
O=c1oc2ccccc2c(Nc2ccccc2)c1I | Klebsiella pneumoniae | microbial growth, broth dilution |  |  | MIC90 | 9 µg/mL
CC1(C)C[C@H]2[C@H]1CC[C@]1(C)CCC[C@@]2(NS(=O)(=O)C(C)(C)C)C1 | HT-29 | cell growth or viability, CCK-8 |  | 50 µM | inhibition | 71.4%
C=C[C@]1(C)C[C@@H](OC(=O)CS[C@@H]2C[C@H]3CC[C@@H](C2)N3C)[C@]2(C)[C@H](C)CC[C@]3(CCC(=O)[C@H]32)[C@@H](C)[C@@H]1O | Streptococcus pneumoniae | microbial growth, agar dilution | ATCC49619 |  | MIC | 0.0312 µg/mL (≈ 0.0604 µM)
CCCS(=O)(=O)Oc1cc(C=NNC(=O)CSc2nc3c(C)cccc3c(=O)n2-c2ccccc2)ccc1OC | Klebsiella pneumoniae | microbial growth, well diffusion |  | 20 µg/mL | inhibition zone | 2 mm
CC1(C)C[C@H]2[C@H]1CC[C@]1(C)CCC[C@@]2(NS(=O)(=O)c2cc(Cl)cc(Cl)c2O)C1 | HT-29 | cell growth or viability, CCK-8 |  | 10 µM | inhibition | < 50%
Cc1nc(Nc2ncc(C(=O)Nc3c(C)cccc3Cl)s2)cc(N2CC[C@H](O)C2)n1 | CA46 | cell growth or viability, ATP luminescence |  | 10 µM, 72 h | inhibition | 56%
CC1(C)S[C@@H]2[C@H](NC(=O)[C@H](N)c3ccc(O)cc3)C(=O)N2[C@H]1C(=O)O | Vibrio vulnificus | microbial growth, broth dilution |  |  | MIC90 | 3 µM
CC1(C)C[C@H]2[C@H]1CC[C@]1(C)CCC[C@@]2(n2cc(C(=O)N3CCNCC3)nn2)C1 | HT-29 | cell growth or viability, CCK-8 |  | 10 µM | inhibition | 91.6%
CCS(=O)(=O)Oc1cc(C=NNC(=O)CSc2nc3c(C)cccc3c(=O)n2-c2ccccc2)ccc1OC | Klebsiella pneumoniae | microbial growth, well diffusion |  | 20 µg/mL | inhibition zone | 3 mm
COc1c(N2C[C@@H]3CCCN[C@@H]3C2)c(F)cc2c(=O)c(C(=O)O)cn(C3CC3)c12 | Streptococcus pneumoniae | microbial growth, agar dilution | ATCC49619 |  | MIC | 0.125 µg/mL (≈ 0.311 µM)
CC1(C)C[C@H]2[C@H]1CC[C@]1(C)CCC[C@@]2(n2cc(CN3CCOCC3)nn2)C1 | HT-29 | cell growth or viability, CCK-8 |  | 10 µM | inhibition | < 50%
CCCS(=O)(=O)Oc1ccc(C=NNC(=O)CSc2nc3c(C)cccc3c(=O)n2-c2ccccc2)cc1OC | Klebsiella pneumoniae | microbial growth, well diffusion |  | 20 µg/mL | inhibition zone | 2 mm
CC1(C)C[C@H]2[C@H]1CC[C@]1(C)CCC[C@@]2(n2cc(-c3ccc(F)cc3)nn2)C1 | HT-29 | cell growth or viability, CCK-8 |  | 10 µM | inhibition | < 50%
CCS(=O)(=O)Oc1ccc(C=NNC(=O)CSc2nc3ccc(Cl)cc3c(=O)n2-c2ccccc2)cc1 | Klebsiella pneumoniae | microbial growth, well diffusion |  | 20 µg/mL | inhibition zone | 2 mm
O=c1c2cc(Cl)ccc2nc(-c2ccccc2)n1N=Cc1cccc(O)c1 | LLC-PK1 | cell growth or viability, MTT |  | 72 h | IC50 | 321 µM
CC[C@H]1OC(=O)[C@H](C)[C@@H](O[C@H]2C[C@@](C)(OC)[C@@H](O)[C@H](C)O2)[C@H](C)[C@@H](O[C@@H]2O[C@H](C)C[C@H](N(C)C)[C@H]2O)[C@](C)(O)C[C@@H](C)/C(=N\OCOCCOC)[C@H](C)[C@@H](O)[C@]1(C)O | Streptococcus pneumoniae | microbial growth |  | clinical isolate | MIC90 | 4 µg/mL
COc1ccc(C=NNC(=O)CSc2nc3ccc(Cl)cc3c(=O)n2-c2ccccc2)cc1OS(C)(=O)=O | Klebsiella pneumoniae | microbial growth, well diffusion |  | 20 µg/mL | inhibition zone | 3 mm
